Experimental data: ChEMBL document CHEMBL1157779, “Merging the structural motifs of functionalized amino acids and alpha-aminoamides: compounds with significant anticonvulsant activities” (J Med Chem, 2010)
Active and inactive are the calls of the source. The calls are words filed in the database; no cut-off is given here.

Experiments:
Mus musculus [1] = assay: Anticonvulsant activity in ip dosed albino mouse assessed as inhibition of maximal electroshock-induced seizures after 0.5 hrs; assay type: functional
[2] = Toxicity in ip dosed albino mouse after 0.5 hrs by rotarod test; assay type: organism-based; details: albino, in vivo
Mus musculus [3] = assay: Anticonvulsant activity in ip dosed albino mouse assessed as protection against subcutaneous metrazole-induced seizures; assay type: functional
Procedure, shortened: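 Subcutaneous Metrazol seizure model in male albino Carworth Farms No. 1 mice, ip dosing. Doses up to 300 mg/kg tested at two time points (0.5 and 4 h).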

Mus musculus [4] = assay: Anticonvulsant activity in albino mouse assessed as protection against subcutaneous metrazole-induced seizures up to 300 mg/kg, ip after 4 hrs; assay type: functional, organism-based; design: dose 300 mg/kg
Procedure, shortened: (§1)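 Male albino Carworth Farms No. 1 mice dosed ip under NIH Anticonvulsant Screening Program; subcutaneous Metrazol seizure challenge at 0.5 and 4 h after doses up to 300 mg/kg.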

Mus musculus [5] = assay: Anticonvulsant activity in albino mouse assessed as protection against subcutaneous metrazole-induced seizures up to 300 mg/kg, ip after 0.5 hrs; assay type: functional, organism-based; design: dose 300 mg/kg; procedure, shortened: as §1
Rattus norvegicus [6] = assay: Behavioral toxicity in po dosed Sprague-Dawley albino rat after 1 hr; assay type: organism-based; details: in vivo, 1 h
Procedure, shortened: (§2)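 Oral dosing in male albino Sprague-Dawley rats with behavioral toxicity observation at set times after dosing, doses up to 500 mg/kg.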

Rattus norvegicus [7] = assay: Anticonvulsant activity in po dosed Sprague-Dawley albino rat assessed as inhibition of maximal electroshock-induced seizures after 1 hr; assay type: functional
Procedure, shortened: (§3)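 Male albino Sprague-Dawley rats dosed orally; maximal electroshock seizures, protection scored as blockade of hind limb extension, tested at set times after dosing; ED50 in mg/kg from quantitative evaluation for active compounds.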

[8] = Toxicity in ip dosed albino mouse by rotarod test; assay type: organism-based; details: in vivo
Procedure, shortened: (§4)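 Male albino Carworth Farms No. 1 mice dosed ip; neurological impairment by rotorod test at set times; TD50 (mg/kg) determined for compounds active in MES.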

Mus musculus [9] = assay: Anticonvulsant activity in ip dosed albino mouse assessed as inhibition of maximal electroshock-induced seizures after 4 hrs; assay type: functional
Procedure, shortened: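 Male albino Carworth Farms No. 1 mice given compound ip; maximal electroshock applied and protection scored as blockade of hind limb extension; identification screening, then ED50 (mg/kg) from quantitative testing for active compounds.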

Rattus norvegicus [10] = assay: Anticonvulsant activity in po dosed Sprague-Dawley albino rat assessed as inhibition of maximal electroshock-induced seizures after 0.25 to 4 hrs; assay type: functional; procedure, shortened: as §3
[11] = Behavioral toxicity in po dosed Sprague-Dawley albino rat after 0.25 to 4 hrs; assay type: organism-based; details: in vivo; procedure, shortened: as §2
[12] = Toxicity in ip dosed albino mouse after 4 hrs by rotarod test; assay type: organism-based; details: in vivo; procedure, shortened: as §4
[13] = Behavioral toxicity in po dosed Sprague-Dawley albino rat after 4 hrs; assay type: organism-based; details: Sprague-Dawley, in vivo; procedure, shortened: as §2
Rattus norvegicus [14] = assay: Anticonvulsant activity in po dosed Sprague-Dawley albino rat assessed as inhibition of maximal electroshock-induced seizures after 4 hrs; assay type: functional; procedure, shortened: as §3
Mus musculus [15] = assay: Anticonvulsant activity in ip dosed albino mouse assessed as inhibition of maximal electroshock-induced seizures after 1 hr; assay type: functional
Procedure, shortened: (§5)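 Male albino Carworth Farms No. 1 mice dosed intraperitoneally; screened via the NIH Anticonvulsant Screening Program. Protection scored as blocking of hind limb extension after maximal electroshock. Median effective dose (ED50, mg/kg) obtained in quantitative evaluations of active compounds. Rotorod test gave TD50 for neurological impairment, and PI = TD50/ED50.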

Mus musculus [16] = assay: Anticonvulsant activity in ip dosed albino mouse assessed as inhibition of maximal electroshock-induced seizures after […]; assay type: functional
Mus musculus [17] = assay: Anticonvulsant activity in ip dosed albino mouse assessed as inhibition of maximal electroshock-induced seizures; assay type: functional; procedure, shortened: as §5
Mus musculus [18] = species: Mus musculus; assay: Protective index, ratio of TD50 for albino mouse to anticonvulsant ED50 for albino mouse; assay type: functional
Mus musculus [19] = assay: Anticonvulsant activity in ip dosed albino mouse assessed as inhibition of maximal electroshock-induced seizures after 2 hrs; assay type: functional
Rattus norvegicus [20] = assay: Anticonvulsant activity in po dosed Sprague-Dawley albino rat assessed as inhibition of maximal electroshock-induced seizures; assay type: functional; procedure, shortened: as §3
Rattus norvegicus [21] = species: Rattus norvegicus; assay: Protective index, ratio of TD50 for Sprague-Dawley albino rat to anticonvulsant ED50 for Sprague-Dawley albino rat; assay type: functional
Procedure, shortened: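 Rat, oral: behavioral-toxicity TD50 divided by MES ED50, both in mg/kg.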

For NC(=O)C(NCc1ccc(OCc2cccc(F)c2)cc1)c1ccco1.O=C(O)C(=O)O (racemic), which ED50 (Mus musculus [1]) is on record?
The ED50 was 10 mg/kg.

What about the TD50 at 0.5 h [2] of the same compound?
The TD50 at 0.5 h was 100 mg/kg.

And the ED50 (Mus musculus [3])?
The ED50 was 100 mg/kg.

Which results are given for O=C1NC(=O)C(c2ccccc2)(c2ccccc2)N1?
Activity (Mus musculus [4]): inactive; Activity (Mus musculus [5]): inactive

Which ED50 (Mus musculus [1]) does the source give for COC[C@@H](NC(C)=O)C(=O)NCc1ccc(NCc2cccc(F)c2)cc1 here?
Its ED50 is 10 mg/kg.

What about the TD50 at 0.5 h [2] of the same compound?
The TD50 at 0.5 h was 30 mg/kg.

Which results are given for COC[C@@H](NC(C)=O)C(=O)NCc1ccc(CCc2cccc(F)c2)cc1?
ED50 (Mus musculus [1]): 10 mg/kg; TD50 (Rattus norvegicus [6]): > 30 mg/kg; TD50 at 0.5 h [2]: 30 mg/kg; ED50 (Rattus norvegicus [7]): < 30 mg/kg

Which TD50 [8] does the source give for CC(=O)NC(C(=O)NCc1ccccc1)c1ccco1 (racemic) here?
Its TD50 is 40 mg/kg.

Which results are given for COC[C@@H](NC(C)=O)C(=O)NCc1ccc(OCc2ccc(F)cc2)cc1?
ED50 (Mus musculus [1]): 10 mg/kg; TD50 at 0.5 h [2]: 30 mg/kg

What does the source list for CC(=O)N[C@@H](C)C(=O)NCc1ccc(OCc2cccc(F)c2)cc1?
ED50 (Mus musculus [1]): 100 mg/kg; ED50 (Mus musculus [9]): > 300 mg/kg; Activity (Mus musculus [4]): inactive; ED50 (Rattus norvegicus [10]): > 30 mg/kg; Activity (Mus musculus [5]): inactive; TD50 [11]: > 30 mg/kg

With COC[C@@H](NC(C)=O)C(=O)NCc1ccc(C#Cc2cccc(F)c2)cc1 as the compound, how does the ED50 (Mus musculus [9]) read?
Its ED50 is < 100 mg/kg.

And the TD50 at 4 h [12]?
Its TD50 at 4 h is 100 mg/kg.

What about the TD50 at 4 h [13] of the same compound?
The TD50 at 4 h was 63 mg/kg.

What about the ED50 (Rattus norvegicus [14]) of the same compound?
The ED50 was 1.4 mg/kg.

And the ED50 (Mus musculus [15])?
Its ED50 is > 30 mg/kg.

Which ED50 (Mus musculus [16]) does the source give for COC[C@@H](NC(C)=O)C(=O)NCc1ccc(OCc2ccccc2F)cc1 here?
The ED50 was 6.7 mg/kg.

With COCC(NCc1ccc(OCc2cccc(F)c2)cc1)C(N)=O (racemic) as the compound, how does the ED50 (Mus musculus [1]) read?
Its ED50 is 30 mg/kg.

What about the TD50 at 0.5 h [2] of the same compound?
The TD50 at 0.5 h was 100 mg/kg.

And the ED50 (Mus musculus [3])?
Its ED50 is > 300 mg/kg.

Which ED50 (Mus musculus [17]; read-out: ED50) does the source give for C[C@@H](NCc1ccc(OCc2cccc(F)c2)cc1)C(N)=O here?
Its ED50 is 7.2 mg/kg.

And the Activity (Mus musculus [4])?
Its Activity is “inactive”.

And the “Ratio TD50/ED50” value (Mus musculus [18])?
The value was 88.

What about the Activity (Mus musculus [5]) of the same compound?
Its Activity is “inactive”.

What about the TD50 [8] of the same compound?
Its TD50 is 580 mg/kg.

Which results are given for CC(=O)NCC(=O)NCc1ccc(OCc2cccc(F)c2)cc1?
ED50 (Mus musculus [9]): 100 mg/kg; TD50 (Rattus norvegicus [6]): > 500 mg/kg; ED50 (Mus musculus [19]): 30 mg/kg; Activity (Mus musculus [4]): inactive; ED50 (Rattus norvegicus [7]): 31 mg/kg; TD50 at 4 h [12]: > 300 mg/kg; Activity (Mus musculus [5]): inactive; ED50 (Rattus norvegicus [20]): 18 mg/kg; Ratio TD50/ED50 (Rattus norvegicus [21]): >16

With COC[C@@H](NC(C)=O)C(=O)NCc1ccc(COCc2cccc(F)c2)cc1 as the compound, how does the ED50 (Mus musculus [1]) read?
The ED50 was 30 mg/kg.

And the TD50 at 0.5 h [2]?
Its TD50 at 0.5 h is 30 mg/kg.

With C[C@H](NCc1ccc(OCc2cccc(F)c2)cc1)C(N)=O [SAFINAMIDE] as the compound, how does the ED50 (Mus musculus [17]) read?
The ED50 was 8 mg/kg.

And the Activity (Mus musculus [4])?
Its Activity is “inactive”.

And the “Ratio TD50/ED50” value (Mus musculus [18])?
Its value is 78.

What about the Activity (Mus musculus [5]) of the same compound?
The Activity was “inactive”.

And the TD50 [8]?
Its TD50 is 630 mg/kg.

What about the ED50 (Mus musculus [3]) of the same compound?
Its ED50 is 27 mg/kg.
